Here are results for one molecule from ChEMBL document CHEMBL5036380, “New Highly Potent NLRP3 Inhibitors: Furanochalcone Velutone F Analogues” (ACS Med Chem Lett, 2022).

One series concerns Spleen. The series can be described thus: Downregulation of IL-1beta level in spleen of LPS treated C57BL/6J mouse at 10 mg/kg, iv measured after 6 hrs by ELISA. A general note: ELISA stands for enzyme-linked immunosorbent assay.
The nature of series [1]: Half life in Sprague-Dawley rat at 90 mg/kg, po measured up to 24 hrs by LC-MS/MS analysis. The format is ADME, organism-based. Conditions: in vivo. The method in brief:
(§1)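 Single doses given intravenously (10 mg/kg) or orally (10, 30, 90 mg/kg); plasma levels quantified by LC/MS/MS at multiple time points. Parameters reported as mean values: AUC0–t, CL, Cmax, T1/2, Tmax, and %F based on AUC.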

Series [2] is described as follows: Tmax in Sprague-Dawley rat at 90 mg/kg, po measured up to 24 hrs by LC-MS/MS analysis. Conditions: in vivo. The format is ADME, organism-based. An outline of the steps: as §1
Series [3] has as its system THP-1. The series can be described thus: Cytotoxicity against human THP-1 cells assessed as reduction in cell viability at 0.05 to 6.4 uM measured after 90 mins by CCK8 assay. The format is cell-based. The following applies: thp-1, 1.5 h, dose 0.05-6.4 µM. An outline of the steps: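 THP-1 cells preincubated with compound (0.05–6.4 μM) for 1.5 h; viability read by CCK8 assay.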
Background: Tetrazolium assays rely on reduction of a dye to a coloured formazan, in cell work by metabolically active cells.

Series [4] deals with THP-1. Nature of the series: Effect on TNFalpha expression in LPS-stimulated human THP-1 cells preincubated for 40 mins followed by LPS addition and measured after 3 hrs by Western blot analysis. Conditions: time 220.0 min. The format is functional, cell-based. The method in brief:
(§2)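 THP-1 cells were given compound for 40 min, then primed with LPS for 3 h. Medium supernatant was analysed for TNF-α. Cell extracts were immunoblotted for pro-IL-1β and NLRP3.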

Series [5] can be described thus: Oral bioavailability in Sprague-Dawley rat at 30 mg/kg measured up to 24 hrs by LC-MS/MS analysis. Conditions: in vivo. Format: ADME, organism-based. The method in brief: as §1
A short description of series [6]: AUC (0 to t) in Sprague-Dawley rat at 90 mg/kg, po measured up to 24 hrs by LC-MS/MS analysis. The format is ADME, organism-based. Further details: route oral, dose 90 mg/kg, time <=24. The following applies: in vivo. The method in brief:
as §1

The nature of series [7]: Cmax in Sprague-Dawley rat at 90 mg/kg, po measured up to 24 hrs by LC-MS/MS analysis. Further details: route oral, dose 90 mg/kg, time <=24. The following applies: in vivo. Format: ADME, organism-based. The method in brief:
as §1

Series [8] in a line: Tmax in Sprague-Dawley rat at 10 mg/kg, po measured up to 24 hrs by LC-MS/MS analysis. Format: ADME, organism-based. Conditions: in vivo. An outline of the steps:
as §1

In series [9] the test system is THP-1. Nature of the series: Effect on TNFalpha expression in LPS-stimulated human THP-1 cells at 1 uM preincubated for 40 mins followed by LPS addition and measured after 3 hrs by Western blot analysis. The format is functional, cell-based. The following applies: time 220.0 min. An outline of the steps: as §2
For orientation: Immunoblotting shows a protein as a band on a membrane.

The subject of series [10] is THP-1. Nature of the series: Antiinflammatory activity in human THP-1 cells assessed as blockade of caspase 1 p20 in LPS stimulation followed by pretreatment for 40 min before induced with nigericin for 40 min measured by western blot analysis. Format: functional, cell-based. The following applies: time 80.0 min. The method in brief:
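PMA-differentiated THP-1 cells were primed with LPS, exposed to graded compound doses for 40 min, then given nigericin for 40 min. Supernatants were immunoblotted for IL-1β and caspase-1. Cell extracts were immunoblotted for NLRP3, pro-IL-1β and pro-caspase-1.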

The test system of series [11] is THP-1. Nature of the series: Effect on ASC oligomerization in LPS/nigericin stimulated human THP-1 cells assessed as ASC specks in LPS stimulation for 3 hrs followed by pretreatment for 40 min before induced with nigericin for 40 min by ASC and DAPI staining based immunofluorescent microscopy. The format is functional, cell-based. The following applies: time 80.0 min. An outline of the steps: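 THP-1 cells were LPS-primed, treated with compound, then activated with nigericin. Endogenous ASC was visualized by immunofluorescence microscopy. The proportion of cells with ASC specks was counted, with NLRP3 KO THP-1 cells as comparison.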

Series [12] is described as follows: Tmax in Sprague-Dawley rat at 30 mg/kg, po measured up to 24 hrs by LC-MS/MS analysis. The format is ADME, organism-based. The following applies: in vivo. An outline of the steps:
as §1

Series [13] deals with NACHT, LRR and PYD domains-containing protein 3 (Homo sapiens) (UniProt Q96P20). Nature of the series: Inhibition of NLRP3 in human THP-1cells assessed as increase in thermal stability at 0.5 to 5 uM at 57 deg C measured by cellular thermal shift assay. Conditions: dose 0.5-5 µM.
Chain of NACHT, LRR and PYD domains-containing protein 3 (Homo sapiens) (Q96P20 whole entry, the tested form may be a part): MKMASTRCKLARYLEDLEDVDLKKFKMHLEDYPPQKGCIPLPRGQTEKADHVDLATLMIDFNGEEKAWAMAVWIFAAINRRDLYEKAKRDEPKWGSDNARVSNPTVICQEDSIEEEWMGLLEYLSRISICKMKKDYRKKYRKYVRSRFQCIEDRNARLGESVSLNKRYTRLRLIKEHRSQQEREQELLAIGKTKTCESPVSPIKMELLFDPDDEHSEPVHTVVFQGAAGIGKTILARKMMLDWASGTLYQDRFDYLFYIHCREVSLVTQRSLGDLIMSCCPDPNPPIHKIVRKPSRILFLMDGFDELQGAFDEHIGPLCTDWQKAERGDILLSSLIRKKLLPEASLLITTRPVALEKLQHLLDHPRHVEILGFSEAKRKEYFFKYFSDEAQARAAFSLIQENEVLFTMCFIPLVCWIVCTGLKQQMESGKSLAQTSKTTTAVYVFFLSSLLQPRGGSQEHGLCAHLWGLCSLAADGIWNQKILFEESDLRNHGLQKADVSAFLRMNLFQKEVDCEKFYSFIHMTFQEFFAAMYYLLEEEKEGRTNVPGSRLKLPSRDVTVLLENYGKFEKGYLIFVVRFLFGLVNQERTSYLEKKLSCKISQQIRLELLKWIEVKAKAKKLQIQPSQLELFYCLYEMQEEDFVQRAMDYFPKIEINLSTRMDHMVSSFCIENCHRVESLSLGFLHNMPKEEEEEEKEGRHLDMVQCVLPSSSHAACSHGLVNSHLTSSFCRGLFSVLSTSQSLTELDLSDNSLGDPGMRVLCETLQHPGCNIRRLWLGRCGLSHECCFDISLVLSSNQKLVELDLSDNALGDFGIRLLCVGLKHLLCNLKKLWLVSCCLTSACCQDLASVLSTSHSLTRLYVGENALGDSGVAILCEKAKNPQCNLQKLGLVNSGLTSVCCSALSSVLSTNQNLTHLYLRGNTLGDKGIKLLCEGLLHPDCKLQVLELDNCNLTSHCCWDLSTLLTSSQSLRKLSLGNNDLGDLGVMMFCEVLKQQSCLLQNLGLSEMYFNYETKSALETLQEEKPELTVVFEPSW
Series [14] is described as follows: Oral bioavailability in Sprague-Dawley rat at 90 mg/kg measured up to 24 hrs by LC-MS/MS analysis. Format: ADME, organism-based. Conditions: in vivo. An outline of the steps:
as §1

A short description of series [15]: Cmax in Sprague-Dawley rat at 10 mg/kg, po measured up to 24 hrs by LC-MS/MS analysis. Conditions: in vivo. Further details: route oral, dose 10 mg/kg, time <=24. Format: ADME, organism-based. An outline of the steps: as §1

Structures are written as SMILES. The source made the active and inactive calls.

A word on the half-life: it is the time needed for the level to fall by half in the phase considered. Read a high half-life as slow decline. By Tmax is commonly meant the time from dosing to the highest level. One may read the bioavailability as dose-corrected exposure relative to a reference, in per cent. The low end stands for poor availability, the high end for good availability. Broadly, the AUC(0-t) is exposure summed from dosing to a finite time, without extrapolation to infinity. Low readings indicate less exposure, high ones more exposure. By Cmax is commonly meant the peak of the concentration-time curve. With `COc1cc(/C=C/C(=O)c2ccc(F)cc2)c(OC)cc1Br`, the outcome in the series with Spleen and with THP-1 [11] was Active. Besides, the half-life in series [1] was 6.08 h. Further, the values for the Tmax in [2], in series [8] and in series [12] were 4.21 h, 2.11 h and 1.26 h, respectively. Moreover, the figures for the Activity result in the series on THP-1 [3] and in the series on THP-1 [10] were “Non-Toxic” and “Dose-Dependent Effect”, respectively. For the same molecule, the result in the series with THP-1 [4] and with THP-1 [9] was inactive. Also, the results for the bioavailability in series [5] and in series [14] were 4.99% and 2.47%, respectively. The molecule also gave an AUC(0-t) at 24 h in series [6] of 23.5 ng·h/mL. Further, the results for the Cmax in [7] and in [15] were 13.6 ng/mL and 3.35 ng/mL, respectively. Also, the inhibition result in series [13] was “Dose-Dependent Effect”.
